According to ChEMBL document CHEMBL1139743, “Synthesis and antihyperlipidemic activity of novel glycosyl fructose derivatives” (2006):

Experiments:
Assay type in all cases: functional, Mesocricetus auratus
Syrian golden hamster [1] = experiment: Antihyperlipidemic activity measured by increase in free fatty acid level in golden syrian hamster at 100 mg/kg, po relative to control
How it was run: (§1)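 High-fat-diet hyperlipidemic male golden Syrian hamsters (120–130 g, n=8 per group) were dosed orally in water vehicle on days 4–10; water-only HFD hamsters served as controls. On day 10, nonfasted blood was drawn into tubes containing 120 µL NaF (4.5 mg/mL) and chilled to 0 C for 15 min. Glycerol and free fatty acids were assayed in this NaF plasma on a clinical chemistry analyser.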

Syrian golden hamster [2] = experiment: Antihyperlipidemic activity measured by decrease in cholesterol level in golden syrian hamster at 100 mg/kg, po relative to control; parameters: scale not given: the % may be the effect or the level left
How it was run: (§2)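 Male golden Syrian hamsters (120–130 g), 8 per group, made hyperlipidemic on high fat diet with free access to diet and water throughout. Compound given orally in water from day 4 to day 10 (7 days); HFD hamsters given water only served as controls. On day 10, blood from nonfasted animals was drawn and cooled to 0 C for 15 min. Triglycerides, total cholesterol and HDL cholesterol were measured the same day in plasma without NaF using enzymatic kits.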

Syrian golden hamster [3] = experiment: Antihyperlipidemic activity measured by cholesterol level in golden syrian hamster at 100 mg/kg, po; how it was run: as §2
Syrian golden hamster [4] = experiment: Antihyperlipidemic activity measured by increase in glycerol level in golden syrian hamster at 100 mg/kg, po relative to control; how it was run: as §1
Syrian golden hamster [5] = experiment: Antihyperlipidemic activity measured by triglyceride level in golden syrian hamster at 100 mg/kg, po; how it was run: as §2
Syrian golden hamster [6] = experiment: Antihyperlipidemic activity measured by HDL/total cholesterol ratio in golden syrian hamster at 100 mg/kg, po; how it was run: as §2
Syrian golden hamster [7] = experiment: Antihyperlipidemic activity measured by HDL level in golden syrian hamster at 100 mg/kg, po; how it was run: as §2
Syrian golden hamster [8] = experiment: Antihyperlipidemic activity measured by glycerol level in golden syrian hamster at 100 mg/kg, po; how it was run: as §1
Syrian golden hamster [9] = experiment: Antihyperlipidemic activity measured by free fatty acid level in golden syrian hamster at 100 mg/kg, po; how it was run: as §1
Syrian golden hamster [10] = experiment: Antihyperlipidemic activity measured by increase in HDL/total cholesterol ratio in golden syrian hamster at 100 mg/kg, po relative to control; how it was run: as §2
Syrian golden hamster [11] = experiment: Antihyperlipidemic activity measured by decrease in triglyceride level in golden syrian hamster at 100 mg/kg, po relative to control; parameters: scale not given: the % may be the effect or the level left; how it was run: as §2
Syrian golden hamster [12] = experiment: Antihyperlipidemic activity measured by increase in HDL level in golden syrian hamster at 100 mg/kg, po relative to control; how it was run: as §2
Syrian golden hamster [13] = experiment: Antihyperlipidemic activity measured by decrease in free fatty acid level in golden syrian hamster at 100 mg/kg, po relative to control; parameters: scale not given: the % may be the effect or the level left; how it was run: as §1
Syrian golden hamster [14] = experiment: Antihyperlipidemic activity measured by decrease in glycerol level in golden syrian hamster at 100 mg/kg, po relative to control; parameters: scale not given: the % may be the effect or the level left; how it was run: as §1
Syrian golden hamster [15] = experiment: Antihyperlipidemic activity measured by increase in cholesterol level in golden syrian hamster at 100 mg/kg, po relative to control; how it was run: as §2
Syrian golden hamster [16] = experiment: Antihyperlipidemic activity measured by decrease in HDL/total cholesterol ratio in golden syrian hamster at 100 mg/kg, po relative to control; parameters: scale not given: the % may be the effect or the level left; how it was run: as §2
Syrian golden hamster [17] = experiment: Antihyperlipidemic activity measured by decrease in free fatty acid level in golden syrian hamster at 25 mg/kg relative to control; parameters: scale not given: the % may be the effect or the level left; how it was run: as §1
Syrian golden hamster [18] = experiment: Antihyperlipidemic activity measured by free fatty acid level in golden syrian hamster at 25 mg/kg; how it was run: as §1
Syrian golden hamster [19] = experiment: Antihyperlipidemic activity measured by HDL level in golden syrian hamster at 25 mg/kg; how it was run: as §2
Syrian golden hamster [20] = experiment: Antihyperlipidemic activity measured by HDL/total cholesterol ratio in golden syrian hamster at 25 mg/kg; how it was run: as §2
Syrian golden hamster [21] = experiment: Antihyperlipidemic activity measured by increase in HDL level in golden syrian hamster at 25 mg/kg relative to control; how it was run: as §2
Syrian golden hamster [22] = experiment: Antihyperlipidemic activity measured by increase in HDL/total cholesterol ratio in golden syrian hamster at 25 mg/kg relative to control; how it was run: as §2
Syrian golden hamster [23] = experiment: Antihyperlipidemic activity measured by cholesterol level in golden syrian hamster at 25 mg/kg; how it was run: as §2
Syrian golden hamster [24] = experiment: Antihyperlipidemic activity measured by decrease in cholesterol level in golden syrian hamster at 25 mg/kg relative to control; parameters: scale not given: the % may be the effect or the level left; how it was run: as §2
Syrian golden hamster [25] = experiment: Antihyperlipidemic activity measured by glycerol level in golden syrian hamster at 25 mg/kg; how it was run: as §1
Syrian golden hamster [26] = experiment: Antihyperlipidemic activity measured by decrease in glycerol level in golden syrian hamster at 25 mg/kg relative to control; parameters: scale not given: the % may be the effect or the level left; how it was run: as §1
Syrian golden hamster [27] = experiment: Antihyperlipidemic activity measured by triglyceride level in golden syrian hamster at 25 mg/kg; how it was run: as §2
Syrian golden hamster [28] = experiment: Antihyperlipidemic activity measured by decrease in triglyceride level in golden syrian hamster at 25 mg/kg relative to control; parameters: scale not given: the % may be the effect or the level left; how it was run: as §2
Syrian golden hamster [29] = experiment: Antihyperlipidemic activity measured by increase in triglyceride level in golden syrian hamster at 100 mg/kg, po relative to control; how it was run: as §2

Structure (SMILES)	Activity (Syrian golden hamster [2]) [%]	Activity (Syrian golden hamster [3]) [mM]	Activity (Syrian golden hamster [4]) [%]	Activity (Syrian golden hamster [5]) [mM]	Ratio (Syrian golden hamster [6])	Activity (Syrian golden hamster [7]) [mM]	Activity (Syrian golden hamster [8]) [mM]	Activity (Syrian golden hamster [9]) [µM]	Activity (Syrian golden hamster [10]) [%]	Activity (Syrian golden hamster [11]) [%]	Activity (Syrian golden hamster [12]) [%]	Activity (Syrian golden hamster [13]) [%]	Activity (Syrian golden hamster [14]) [%]	Activity (Syrian golden hamster [15]) [%]	further results
C[C@@H]1O[C@@H](O[C@H]2[C@H](O)[C@@H](CO)O[C@]2(O)CO)[C@H](O)[C@H](O)[C@H]1O	24	8.82	32	14.17	0.35	3.1	1.11	833.12	30	–	–	–	–	–	Activity (Syrian golden hamster [1]): 15%
OC[C@H]1O[C@](O)(CO)[C@@H](O[C@@H]2O[C@H](CO)[C@@H](O[C@H]3O[C@H](CO)[C@@H](O)[C@H](O)[C@H]3O)[C@H](O)[C@H]2O)[C@@H]1O	–	11.38	–	12.76	0.3	3.43	0.82	726.74	12	11	11	–	–	–	–
OC[C@H]1O[C@](O)(CO)[C@@H](O[C@@H]2OC[C@@H](O)[C@H](O)[C@H]2O)[C@@H]1O	–	12	–	10.08	0.27	3.26	0.61	692.34	–	30	5	4	28	–	–
OC[C@H]1O[C@@H](O[C@H]2[C@H](O)[C@@H](CO)O[C@]2(O)CO)[C@H](O)[C@@H](O)[C@H]1O	–	17.59	–	6.88	0.21	3.6	0.82	450	–	52	16	38	–	52	Activity (Syrian golden hamster [16]): 22%
OC[C@H]1O[C@](O)(CO)[C@@H](O[C@@H]2OC[C@@H](O)[C@@H](O)[C@H]2O)[C@@H]1O	23	8.9	18	13.09	0.35	3.14	0.99	924.84	31	9	–	–	–	–	Activity (Syrian golden hamster [1]): 28%
OC[C@H]1O[C@](O)(CO)[C@@H](O[C@H]2O[C@H](CO)[C@@H](O)[C@H](O)[C@@H]2O)[C@@H]1O	–	15.26	–	10.16	0.28	4.33	0.66	510.7	5	29	40	30	21	32	–
OC[C@H]1O[C@H](OC[C@H]2O[C@H](O[C@]3(CO)O[C@H](CO)[C@@H](O)[C@@H]3O)[C@H](O)[C@@H](O)[C@@H]2O)[C@H](O)[C@@H](O)[C@H]1O [RAFFINOSE]	35	7.55	–	8.06	0.45	3.41	0.86	540.49	66	44	10	25	–	–	–
OC[C@H]1O[C@@H](O[C@H]2[C@H](O)[C@@H](O)[C@H](O[C@H]3[C@H](O)[C@@H](CO)O[C@]3(O)CO)O[C@@H]2CO)[C@H](O)[C@@H](O)[C@H]1O	9	10.55	–	7.61	0.34	3.55	0.75	670.62	25	47	15	8	11	–	Activity (Syrian golden hamster [17]): 21%; Activity (Syrian golden hamster [18]): 0.572 mM; Activity (Syrian golden hamster [19]): 3.28 mM; Ratio (Syrian golden hamster [20]): 0.3; Activity (Syrian golden hamster [21]): 5%; Activity (Syrian golden hamster [22]): 11%; Activity (Syrian golden hamster [23]): 11.02 mM; Activity (Syrian golden hamster [24]): 5%; Activity (Syrian golden hamster [25]): 0.7 mM; Activity (Syrian golden hamster [26]): 17%; Activity (Syrian golden hamster [27]): 7.96 mM; Activity (Syrian golden hamster [28]): 44%
OC[C@H]1O[C@](O)(CO)[C@@H](O[C@H]2OC[C@@H](O)[C@@H](O)[C@@H]2O)[C@@H]1O	–	12.04	19	15.26	0.29	3.49	1	708.69	7	–	13	–	–	4	Activity (Syrian golden hamster [29]): 6%
OC[C@H]1O[C@@](CO)(O[C@H]2O[C@H](CO)[C@@H](O)[C@H](O)[C@H]2O)[C@@H](O[C@H]2O[C@H](CO)[C@@H](O)[C@H](O)[C@H]2O)[C@@H]1O [MELEZITOSE]	–	13	–	6.98	0.38	4.95	0.71	510.7	41	51	59	30	15	12	–
